Like-named read-outs stand apart in the source and are kept apart here.
Columns and labels:
[1] = test system: Plasmodium falciparum; assay: Phase 2a single-dose efficacy: PCR-adjusted ACPR, thick blood smear microscopy; format: in vivo; settings: P falciparum
Summary of the method: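 P falciparum patients (1000–35 000 asexual parasites per μL) received one oral dose of 400 or 250 mg. Treatment failure was read by thick blood smear microscopy; the first cohort initially used quantitative PCR. PCR adjustment distinguished recrudescence from new infection. ACPR was scored at days 14 and 28. ITT included all dosed patients; per-protocol excluded those who vomited, took other medication, had protocol violations or lacked data.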

[2] = test system: Plasmodium vivax; assay: Phase 2a single-dose efficacy: crude cure, thick blood smear microscopy; format: in vivo
Summary of the method: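 P vivax patients (1000–35 000 asexual parasites per μL) received one oral dose of 400, 600 or 800 mg. Crude cure meant clearance of asexual parasites within 7 days with no later recurrence, read by thick smear microscopy without PCR adjustment. It was scored at day 14, and cure at day 28. Rescue treatment was given if parasites remained at day 7. Analysis used ITT and per-protocol populations.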

[3] = test system: Plasmodium falciparum; assay: Asexual parasite clearance parameters; format: in vivo; settings: P falciparum
Summary of the method: (§1)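 Parasitaemia was counted by microscopy before one oral dose of the test compound and every 4 h over days 0–3. If two consecutive negative readings were not reached, the stay was extended to 7 days with counts every 6 h until clearance. Clearance kinetics, including lag time before parasite decline, followed WWARN statistical procedures. Kaplan-Meier analyses used a modified ITT population.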

[4] = test system: Plasmodium vivax; assay: Asexual parasite clearance parameters; format: in vivo; settings: P vivax
Summary of the method: as §1

[5] = Pharmacokinetics in malaria patients; format: in vivo, human
Summary of the method: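 A further sample was taken on day 5 or 7, depending on day-3 parasitaemia. Later samples were taken on days 10–11, 14, 17–18, 21, 24–25, 28 and 35. Parameters were AUC0-t, AUC0-168, AUC0-inf, Cmax, tmax, t1/2, C168h and λinf.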

[6] = Adverse events in malaria patients; format: in vivo, human
Summary of the method: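 Patients received one oral dose of the test compound in suspension: 400 or 250 mg for P falciparum, and 400, 600 or 800 mg for P vivax. They were kept in clinic with checks every 4 h over days 0–3. Safety follow-up lasted 35 days. Safety was analysed in all patients who received at least one dose.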

[7] = 12-lead and Holter ECG safety analysis in malaria patients; format: in vivo, human
Summary of the method: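 Adults with uncomplicated malaria (18–70 years, 45–90 kg) received one oral dose of the test compound in suspension, ideally fasted. QT interval was corrected by Fridericia (QTcF) and compared with baseline. PR and QRS intervals were also recorded during the study.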

[8] = test system: Plasmodium vivax; assay: Gametocytaemia by microscopy; format: in vivo; settings: cohort 2b, P vivax, 600 mg
Summary of the method: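 Patients with P vivax malaria received one oral dose of the test compound: 400 mg in cohort 1b or 600 mg in cohort 2b. Gametocytaemia was assessed by microscopy throughout the 28-day follow-up. The measure was conversion from microscopy-negative at the start of treatment to gametocyte-positive.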

[9] = test system: P. falciparum; assay: MIC/MPC estimate from nadir of parasitaemia in recrudescing patients; format: in vivo, Plasmodium falciparum; settings: 400 mg
[10] = test system: P. falciparum Dd2 B2 clone; settings: dhodh Gly181Cys mutation; cited from earlier work
[11] = test system: P falciparum; settings: for a 60 kg patient; cited from earlier work
[12] = test system: P falciparum; settings: single dose of 400 mg administered 1 day before parasite challenge; cited from earlier work
[13] = target: PvDHODH enzyme; settings: truncated recombinant enzymes; cited from earlier work
[14] = test system: Plasmodium falciparum DHODH; settings: cited from earlier work
[15] = test system: P falciparum and P vivax field isolates; settings: ex-vivo; cited from earlier work
[16] = cited from earlier work
[17] = cohort 1a (n=13), P falciparum, 400 mg
[18] = cohort 1b (n=5), P vivax, 400 mg
[19] = cohort 2a (n=11), P falciparum, 250 mg
[20] = cohort 2b (n=9), P vivax, 600 mg
[21] = cohort 3b (n=7), P vivax, 800 mg

SMILES: Cc1cc(Nc2ccc(S(F)(F)(F)(F)F)cc2)n2nc(C(C)(F)F)nc2n1 [DSM265]
- patients achieving ACPR at day 28 ([1]; 250 mg, ITT): 55%
- patients achieving PCR-adjusted ACPR at day 14 ([1]; 250 mg, ITT): 73%
- patients achieving ACPR at day 28 ([1]; 250 mg, per-protocol): 60%
- patients achieving PCR-adjusted ACPR at day 14 ([1]; 250 mg, per-protocol): 80%
- patients achieving PCR-adjusted ACPR at day 14 ([1]; 400 mg single oral dose, per-protocol): 100%
- patients achieving ACPR at day 28 ([1]; 400 mg, ITT): 69%
- patients achieving PCR-adjusted ACPR at day 14 ([1]; 400 mg, ITT): 85%
- patients achieving ACPR at day 28 ([1]; 400 mg, per-protocol): 89%
- patients achieving crude cure at day 14 ([2]; P vivax, 400 mg, ITT (five patients)): none
- patients achieving crude cure at day 14 ([2]; P vivax, 400 mg, per-protocol (four patients)): none
- patients achieving crude cure at day 14 ([2]; P vivax, 600 mg, ITT): 33%
- patients achieving crude cure at day 14 ([2]; P vivax, 600 mg, per-protocol): 50%
- patients achieving crude cure at day 14 ([2]; P vivax, 800 mg, ITT): 14%
- patients achieving crude cure at day 14 ([2]; P vivax, 800 mg, per-protocol): 25%
- patients achieving a cure at day 28 ([2]; P vivax, all doses): No patients
- P vivax clearance ([2]; within the first 100 h, doses of 600 mg and 800 mg): 99–100%
- Profiles with lag ([3]; cohort 1a, 400 mg, 8 profiles analysed): 4
- Profiles with lag ([3]; cohort 2a, 250 mg, 7 profiles analysed): 5
- Profiles with lag ([4]; cohort 1b, 400 mg, 4 profiles analysed): 3
- Profiles with lag ([4]; cohort 2b, 600 mg, 9 profiles analysed): 3
- Profiles with lag ([4]; cohort 3b, 800 mg, 6 profiles analysed): 1
- dose proportionality based on Cmax and AUC0-∞ ([5]; P falciparum patients, 250 mg or 400 mg): dose proportional
- dose proportionality of exposure ([5]; P vivax patients, 400 mg to 800 mg): slightly subproportional
- Tmax ([5]; human, plasma, oral, tmax, seen for the other patients): 6 to 8 h
- patients with headache ([6]; all 45 patients): 40%
- patients with pyrexia ([6]; all 45 patients): 44%
- abnormal haematology laboratory results considered clinically significant ([6]; all patients): No patients
- treatment-related serious adverse events or adverse events leading to study discontinuation ([6]; all patients): no patients
- Adverse event of special interest [6, 17]: 2 (15%) number of patients (%)
- Any adverse event [6, 17]: 10 (77%) number of patients (%)
- Serious adverse event [6, 17]: 0 number of patients (%)
- Severe adverse event [6, 17]: 0 number of patients (%)
- Treatment-related adverse event [6, 17]: 3 (23%) number of patients (%)
- Adverse event of special interest [6, 18]: 0 number of patients (%)
- Any adverse event [6, 18]: 4 (80%) number of patients (%)
- Serious adverse event [6, 18]: 0 number of patients (%)
- Severe adverse event [6, 18]: 1 (20%) number of patients (%)
- Treatment-related adverse event [6, 18]: 1 (20%) number of patients (%)
- Adverse event of special interest [6, 19]: 3 (27%) number of patients (%)
- Any adverse event [6, 19]: 7 (64%) number of patients (%)
- Serious adverse event [6, 19]: 1 (9%) number of patients (%)
- Severe adverse event [6, 19]: 2 (18%) number of patients (%)
- Treatment-related adverse event [6, 19]: 2 (18%) number of patients (%)
- Adverse event of special interest [6, 20]: 1 (11%) number of patients (%)
- Any adverse event [6, 20]: 7 (78%) number of patients (%)
- Serious adverse event [6, 20]: 0 number of patients (%)
- Severe adverse event [6, 20]: 0 number of patients (%)
- Treatment-related adverse event [6, 20]: 0 number of patients (%)
- Adverse event of special interest [6, 21]: 0 number of patients (%)
- Any adverse event [6, 21]: 6 (86%) number of patients (%)
- Serious adverse event [6, 21]: 0 number of patients (%)
- Severe adverse event [6, 21]: 0 number of patients (%)
- Treatment-related adverse event [6, 21]: 0 number of patients (%)
- tolerability ([6]; single oral dose 250-800 mg, all patients): well tolerated
- values for QTcF recorded ([7]; in a few patients): 450 to 500 ms
- QTcF changes from baseline ([7]; more patients with P falciparum than P vivax): 30 to 60 ms
- patients negative for gametocytaemia at baseline who became positive [8]: 13%
- estimated duration of exposure greater than the minimum parasiticidal concentration [9]: around 10 days
- reduction in potency [10]: 26 times
- predicted efficacious single curative dose [11]: 340 mg
- protection from infection [12]: complete protection
- IC50 for the PvDHODH enzyme relative to PfDHODH [13]: two times higher
- in-vitro selectivity for Plasmodium falciparum DHODH over its human ortholog [14]: very high
- efficacy for P falciparum compared with P vivax [15]: five-times better
- duration of effectiveness (pharmacokinetic profile) ([16]; after a single oral dose in the range of 200–400 mg): more than 8 days
- tolerability ([16]; healthy participants, single doses of ≤1200 mg): generally well tolerated

SMILES: Cc1cc(Nc2ccc(C(F)(F)F)nc2)n2nc(C(C)(F)F)nc2n1 [DSM421, reference compound]
- efficacy for P falciparum compared with P vivax [15]: equal efficacy
